Assay results from different studies.
Protocols differ between the studies behind these lines.
SLC6A3: Sodium-dependent dopamine transporter (SLC6A3, Homo sapiens, UniProt Q01959)
PDE10A: cAMP and cAMP-inhibited cGMP 3',5'-cyclic phosphodiesterase 10A (PDE10A, Homo sapiens, UniProt Q9Y233)

Compound | target | assay | system | conditions | inhibition
CCN1/C(=C/C(C)=O)Sc2ccc(F)cc21 | SLC6A3 | ligand displacement, radioligand | – | 10 µM | 1.26%
C#Cc1cc(-c2cc(Nc3nc(N[C@@H](C)c4ccc(F)cn4)ncc3Cl)n[nH]2)ccc1C=O | Activated CDC42 kinase 1 (TNK2, Homo sapiens, UniProt Q07912) | enzyme activity, inhibitor | – | 0.2 µM | 73.3%
CCOC(=O)[C@@]12C[C@@H]1[C@@H](n1cnc3c(NCCCCCc4ccccc4)nc(I)nc31)[C@H](O)[C@@H]2O | SLC6A3 | ligand displacement, radioligand | – | 10 µM | 85%
COc1cc2ncnc(Cc3cccc4ccccc34)c2cc1OC | PDE10A | enzyme activity, inhibitor, FP | – | 0.1 µM | 56%
CCOC(=O)[C@@]12C[C@@H]1[C@@H](n1cnc3c(NCc4cccc(Cl)c4)nc(C#Cc4ccc(Cl)s4)nc31)[C@H](O)[C@@H]2O | SLC6A3 | ligand displacement, radioligand | – | 10 µM | 75%
COc1cc2ncnc(Cc3cccc(-c4ccccc4OC)c3)c2cc1OC | PDE10A | enzyme activity, inhibitor, FP | – | 0.1 µM | 31%
CC(C)C[C@H](NC(=O)[C@@H](NC(=O)[C@@H](NC(=O)[C@@H]1CCCN1C(=O)[C@@H](N)CCC(=O)O)C(C)C)[C@@H](C)O)C(=O)N[C@H](C(=O)O)[C@@H](C)O | Angiotensin-converting enzyme (ACE, Homo sapiens, UniProt P12821) | enzyme activity, inhibitor | – | 1.4 mM | 47.2%
COc1ccc2c(Cc3ccc(OC)c(OC)c3)ncnc2c1 | PDE10A | enzyme activity, inhibitor, FP | – | 0.1 µM | 22%
CCOC(=O)[C@@]12C[C@@H]1[C@@H](n1ccc3c(NCCCCCCCc4ccccc4)nc(C#Cc4ccccc4)nc31)[C@H](O)[C@@H]2O | SLC6A3 | ligand displacement, radioligand | – | 10 µM | 25%
CN(C)CCOC(=O)COc1ccc(Cl)cc1 | Peroxisome proliferator-activated receptor gamma (PPARG, Homo sapiens, UniProt P37231) | cell-free assay, TR-FRET | – | 1 µM | 3.65%
O[C@@H]1[C@H](O)[C@@H]2C[C@@H]2[C@H]1n1cnc2c(NCCC3CC3)ncnc21 | SLC6A3 | transporter uptake, inhibitor, radiometric | HEK293 | 20 nM | 50%
NC/C(=C\F)COc1cccc(Cn2c(=S)[nH]c(=O)c3[nH]cnc32)c1 | SLC6A3 | ligand displacement, radioligand | – | 10 µM | < 50%
COc1cc2ncnc(Cc3cccc(-c4ccccc4)c3)c2cc1OC | PDE10A | enzyme activity, inhibitor, FP | – | 0.1 µM | 63%
Cc1cc(O)c(-c2ccc([C@@H](C)CN(C)C)cc2)c2c1[nH]c(=O)c1sccc12 | Ephrin type-B receptor 4 (EPHB4, Homo sapiens, UniProt P54760) | cell-free assay, inhibitor | – | 0.1 µM | -4.58%
c1ccc(-c2cccc(Cc3nccc4ccccc34)c2)cc1 | PDE10A | enzyme activity, inhibitor, FP | – | 0.1 µM | 0%
CCOC(=O)[C@@]12C[C@@H]1[C@@H](n1cnc3c(NCCCCc4ccccc4)nc(I)nc31)[C@H](O)[C@@H]2O | SLC6A3 | ligand displacement, radioligand | – | 10 µM | 19%
COc1cc2ncnc(Cc3cccc(-c4ccccc4)c3C)c2cc1OC | PDE10A | enzyme activity, inhibitor, FP | – | 0.1 µM | 54%
CCOC(=O)[C@@]12C[C@@H]1[C@@H](n1cnc3c(NCCCCCCc4ccccc4)nc(C#Cc4ccc(Cl)s4)nc31)[C@H](O)[C@@H]2O | SLC6A3 | ligand displacement, radioligand | – | 10 µM | 23%
